The subject of series [1] is Calu-3. The series can be described thus: Cytotoxicity against human Calu3 cells assessed as cell viability after 72 hrs by WST-1 assay. In kind it is functional, cell-based. Particulars: Calu-3, 72 h. The procedure, abridged:
(§1)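 Cells grown in DMEM with L-glutamine (2 mM), 10% foetal bovine serum, 2.5% horse serum and penicillin/streptomycin at 37 °C under 5% CO₂. Seeded at 2 × 10³ cells/well and exposed to compound for 72 h, with DMSO ≤0.2% final. WST-1 added, absorbance read at 450 nm, and % reduction vs control calculated. IC₅₀ and Emax from nonlinear least-squares curve fit. Mean ± SEM, n = 3.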

Series [2] is described as follows: Cytotoxicity against human COLO320 cells assessed as cell viability after 72 hrs by WST-1 assay. In kind it is functional, cell-based. The note with it: COLO 320, 72 h. The procedure, abridged: as §1
A further series concerns COLO 320. Nature of the series: Induction of apoptosis in human COLO320 cells assessed as induction of caspase-3/7 at 20 uM after 4 hrs by spectrofluorimetry relative to control. In kind it is functional. Particulars: in the assay text read “at 10 uM” for “at 20 uM”. An outline of the steps: (§2)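 Cells seeded at 7 × 10³/well and treated with compound for 4 h. Apo-ONE homogeneous caspase-3/7 substrate then added. Fluorescence read at excitation 485 nm and emission 530 nm. Result given as the ratio of treated-cell signal to vehicle-only cells.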

Series [3] is described as follows: Cytotoxicity against human BSMC cells assessed as cell viability at 20 uM after 72 hrs by WST-1 assay. It is filed as cell-based. The procedure, abridged:
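Normal human bronchial smooth muscle cells grown in DMEM with 10% FBS and exposed to compound for 72 h. Viability compared with untreated control.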

The subject of series [4] is Calu-3. The series can be described thus: Induction of apoptosis in human Calu3 cells assessed as induction of caspase-3/7 at 10 uM after 4 hrs by spectrofluorimetry relative to control. In kind it is functional. The note with it: in the assay text read “at 20 uM” for “at 10 uM”. The procedure, abridged: as §2

Bounds are passed on as bounds.

Regarding `COc1ccc(-c2cc(-c3cc4ccccc4[nH]3)no2)cc1`, the IC50 (with Calu-3 [1]; in series [2]) was greater than 100 µM throughout.
On to `COc1cccc(-c2cc(-c3cc4ccccc4[nH]3)no2)c1`, for which the IC50 (in the series with Calu-3 [1]; in series [2]) was greater than 100 µM throughout.
As for `COc1ccc(-c2cc(-c3cc4ccccc4n3C)no2)cc1`, the IC50 (in the series with Calu-3 [1]; in series [2]) was greater than 100 µM throughout.
For `Cn1c(-c2cc(-c3cccc(F)c3)on2)cc2ccccc21`, the IC50 (with Calu-3 [1]; in series [2]) was greater than 100 µM in each case.
Turning to `COc1cccc(-c2cc(-c3cc4cc(OC)ccc4[nH]3)no2)c1`, the IC50 (with Calu-3 [1]; in series [2]) was greater than 100 µM throughout.
Turning to `COc1cccc(-c2cc(-c3cc4ccccc4n3C)no2)c1`, the IC50 with Calu-3 [1] came to 17.3 µM; in series [2], 69.5 µM.
Consider `COc1ccc2[nH]c(-c3cc(-c4cccc(F)c4)on3)cc2c1`, for which the half-maximal inhibitory concentration (IC50) (in the series on Calu-3 [1]; in series [2]) was greater than 100 µM each time.
With `COc1ccc(-c2cc(-c3cc4ccccc4n3C)on2)cc1`, the half-inhibitory concentration (IC50) (in the series on Calu-3 [1]; in series [2]) was greater than 100 µM in each case.
As to `COc1cccc(-c2cc(-c3cc4ccccc4n3C)on2)c1`, the IC50 (in the series with Calu-3 [1]; in series [2]) was greater than 100 µM each time.
For `COc1ccc2[nH]c(-c3cc(-c4cccc(F)c4)no3)cc2c1`, the IC50 was 97.9 µM in the series with Calu-3 [1] and greater than 100 µM in series [2].
Consider `Cn1c(-c2cc(-c3ccc(F)cc3)no2)cc2ccccc21`, for which the half-inhibitory concentration (IC50) (in the series on Calu-3 [1]; in series [2]) was greater than 100 µM throughout.
As for `COc1ccc(-c2cc(-c3c(Cl)c4ccccc4n3C)no2)cc1`, the IC50 in the series on Calu-3 [1] was determined as 60.9 µM; in series [2], 78.1 µM.
Take `Cn1c(-c2cc(-c3ccc(C(F)(F)F)cc3)on2)c(Cl)c2ccccc21`: the IC50 (in the series with Calu-3 [1]; in series [2]) was greater than 100 µM in each case.
`O=[N+]([O-])c1ccc(-c2cc(-c3ccc4[nH]ccc4c3)on2)cc1`: the results for the “fold change (FC)” value in the series on COLO 320 and with Calu-3 [4] were 3.76 and 2.84, respectively. Also, the Activity entry in series [3] is “Toxic”. In addition, the IC50 is 25.8 µM in the series on Calu-3 [1] and 14 µM in series [2].
In the case of `COC(=O)c1ccc(-c2cc(-c3ccc4[nH]ccc4c3)on2)cc1`, the IC50 (in the series on Calu-3 [1]; in series [2]) was greater than 100 µM throughout.
For `COc1ccc(-c2cc(-c3ccc4[nH]ccc4c3)on2)cc1`, the figures for the “fold change (FC)” value in the series on COLO 320 and in the series on Calu-3 [4] were 2.18 and 2.44, respectively. Also, the Activity entry in series [3] is “Non-toxic”. Further, the IC50 in the series on Calu-3 [1] worked out at 22.5 µM; in series [2], 13.5 µM.
Taken in the same sequence, the figures for `Fc1ccc(-c2cc(-c3ccc4[nH]ccc4c3)on2)cc1` were 1.81, 1.94, “Toxic”, 16.8 µM and 13.9 µM.
For `COc1cc(-c2cc(-c3ccc4[nH]ccc4c3)on2)cc(OC)c1OC`, in that order: 2.38, 3.39, “Non-toxic”, 13.3 µM and 9 µM.
Take `O=c1[nH]cc(F)c(=O)[nH]1` [FLUOROURACIL]: in series [2], the IC50 amounted to 12.5 µM.

For the origin of these results see ChEMBL document CHEMBL2146375, “Synthesis and evaluation of indole-containing 3,5-diarylisoxazoles as potential pro-apoptotic antitumour agents” (Eur J Med Chem, 2012).
